Screens as filed in PubChem BioAssay.
CCR6 antagonist – CCR6 receptor antagonists, primary screen, cell-based, CHO-K1, luminescence, beta-arrestin, uHTS. C-C chemokine receptor type 6 (Homo sapiens), P51684. CHO-K1 CCR6 PathHunter beta-arrestin, CCL20-stimulated. inhibition, % at 20 µM. 340,000 compounds, 0.49% hits;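 active = compounds whose inhibition of the agonist-driven luminescence signal at 20 µM reaches about 50%, limit read from the data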;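 note: cells stimulated with CCL20 at 14 nM final; plate controls were DMSO with CCL20 for no effect and DMSO without agonist for full effect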
APJ agonist – agonists of human apelin receptor APJ, primary screen, CHO-K1 cells, PathHunter beta-arrestin, luminescence | P35414 | 0% DMSO wells, 100% apelin | activation, % at 20 µM | 330,000 compounds, 0.11% hits;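 active = activation more than six SD over the plate average, tested at 20 µM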;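 note: 0% = DMSO alone and 100% = apelin-13 at 10 nM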
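Test system: CHO-K1 APJ beta-arrestin complementation cell line. Amount: cell density 1000 per well. Controls: DMSO negative, 10 nM Apelin-13 positive. Signal: luminescent beta-gal fragment complementation, chemiluminescent substrate. Read-out basis: agonist-driven arrestin binding to APJ. Timing: compound stimulation 90 min at 25 °C, detection 60 min.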
EBI2 block – EBI2 receptor antagonists, beta-arrestin recruitment, primary screen, cell-based, luminescence, 7a,25-OHC stimulation, uHTS; G-protein coupled receptor 183 (Homo sapiens), P32249; 7a,25-OHC stimulated; inhibition, % at 5 µM; 360,000 compounds, 0.81% hits; AID 651636, 2012; in the data active = inhibition above about 38%;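 note: enzyme fragment complementation signal reports receptor beta-arrestin coupling in cells; 0% = agonist plus DMSO wells and 100% = wells without agonist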
APJ antagonist – antagonists of human apelin receptor APJ, primary screen, CHO-K1 cells, beta-arrestin complementation, luminescence. P35414. inhibition, % at 20 µM. 330,000 compounds, 0.32% hits. AID 2521, 2010;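 active = inhibition above about 40% at 20 µM, limit read from the data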;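 note: cells challenged with 10 nM apelin-13 agonist together with compound; plate controls were apelin-13 plus DMSO wells for no effect and DMSO wells lacking apelin-13 for full effect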
HTR2A ag – mouse Htr2a agonists via beta-arrestin recruitment, primary screen, cell-based, luminescence; 360,000 compounds, 0.66% hits; activation, % at 7.6 µM; CHO-K1 mHTR2A beta-arrestin complementation; percent of 30 µM serotonin response; AID 624169, 2012; 5-hydroxytryptamine receptor 2A (Mus musculus), P35363;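 active = activation above a run cutoff, the mean activation of all tested compounds plus 3 SD, cut at about 14% in these data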;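 note: 0% = plate median of compound wells and 100% = 30 µM serotonin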
Target sequence (P35363 whole entry, looked up): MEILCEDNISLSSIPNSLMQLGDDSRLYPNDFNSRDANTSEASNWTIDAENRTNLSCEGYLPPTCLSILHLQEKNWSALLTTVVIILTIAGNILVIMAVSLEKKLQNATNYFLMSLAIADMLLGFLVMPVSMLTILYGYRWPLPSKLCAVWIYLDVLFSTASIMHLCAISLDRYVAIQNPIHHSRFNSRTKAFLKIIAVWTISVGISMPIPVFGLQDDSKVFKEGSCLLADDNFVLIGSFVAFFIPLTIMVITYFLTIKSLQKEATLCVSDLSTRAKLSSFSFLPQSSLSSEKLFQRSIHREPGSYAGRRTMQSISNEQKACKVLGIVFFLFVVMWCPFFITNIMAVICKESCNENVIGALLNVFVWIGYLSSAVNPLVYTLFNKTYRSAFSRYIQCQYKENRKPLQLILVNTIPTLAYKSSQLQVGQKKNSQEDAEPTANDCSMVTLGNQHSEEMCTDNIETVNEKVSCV
CXCR6 block – CXCR6 receptor inhibitors, primary screen, cell-based, beta-arrestin, luminescence, CHO-K1 PathHunter, 1536-well; C-X-C chemokine receptor type 6 (Homo sapiens), O00574; inhibition, % at 20 µM; 360,000 compounds, 0.36% hits; AID 602244, 2012; in the data active = inhibition above about 34%, passing the limit was not always enough;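 note: antagonist mode with CXCL16 agonist at 10 nM final; 0% = 10 nM CXCL16 with DMSO and 100% = unstimulated wells without agonist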
EBI2 conf – EBI2 antagonist hit retest, beta-arrestin, confirmation, cell-based, single concentration, luminescence, 7a,25-OHC stimulation; shares compounds with EBI2 block; 7a,25-OHC antagonism; inhibition, % at 5 µM; 2,400 compounds, 29% hits; AID 651997, 2013;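 active = inhibition of at least 50%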
EBI2 ag – EBI2 agonist activity of antagonist hits, confirmation, counter-screen for EBI2 antagonist project, cell-based, single concentration, agonist mode, luminescence; 2,400 tested, under 10 active; shares compounds with EBI2 block; EBI2-expressing cells, 60 min; 0% vehicle, 100% 7α,25-dihydroxycholesterol control; activation, % at 5 µM;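 active = activation of at least 50%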
bGal cs – E. coli beta-galactosidase enzyme inhibition, confirmation, counter-screen for EBI2 antagonist project, biochemical, luminescence, single concentration. shares compounds with EBI2 block. purified beta-galactosidase, luminescent Galacton Star, 15 min. inhibition, % at 5 µM. 2,400 compounds, 1% hits;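 active = replicate-average signal at least 3 plate SD below neutral wells, shown as high inhibition, flagging enzyme-inhibiting false positives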;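 note: 0% = DMSO wells with enzyme and 100% = wells lacking enzyme; higher means stronger loss of beta-gal luminescence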
Active calls of the source: *; · = no result given. Rows were chosen to be rich in hits. Some 2.1% of all compounds tested hit in one or more screens of this group.

SMILES	CCR6 antagonist	APJ agonist	EBI2 block	APJ antagonist	HTR2A ag	CXCR6 block	EBI2 conf	EBI2 ag	bGal cs
Cc1ccc(SCC(=O)NCCC2=CCCCC2)cc1	4	-2	38*	1	-1	1	31	2	0
O=C(CN1C(=O)c2ccccc2C1=O)NCC(=O)OCC(=O)c1ccc(Br)cc1	0	-5	-3	28	1	3	·	·	·
CC(C)Oc1cc(F)ccc1-c1cc(C(=O)Nc2ccc(C(C)C)cc2)[nH]n1	·	·	54*	·	-9	3	47	1	1
O=C(NCc1ccc(Cl)cc1)C1CCN(C(=O)c2ccc(Cl)cc2)CC1	19	0	45*	-19	4	7	26	0	11
O=C(CN1CCN(C(=O)C2CCN(C(=O)/C=C/c3ccccc3)CC2)CC1)Nc1ccc(F)cc1	6	·	62*	·	-4	5	28	0	8
N#Cc1c(-c2ccccc2)c(-c2ccccc2)nn(CC(=O)NNC(=O)Nc2ccc(Cl)c(Cl)c2)c1=O	22	-4	79*	18	-2	12	22	1	7
COc1ccccc1NS(=O)(=O)c1cccc(C(=O)N2CC(C)OC(C)C2)c1 (configuration not stated)	1	-1	5	21	-1	2	·	·	·
COc1ccc(/C=N/n2cnc3c(sc(=S)n3-c3ccccc3)c2=O)cc1	13	-5	51*	-7	4	2	26	-2	-13
COc1cccc(N(CC(=O)NCCSc2ccc(Cl)cc2)S(C)(=O)=O)c1	1	1	87*	4	-7	-1	69*	1	9
O=C(c1ccc(Cl)cc1)c1nnc(-c2ccncc2)o1	-9	-1	-8	-12	-1	8	·	·	·
CC(=O)Nc1ccc(NC(=O)C(C)OC(=O)c2ccc(N(C)C)cc2)cc1 (configuration not stated)	-12	2	-7	-13	0	-8	·	·	·
C[C@@H]1CCCCO[C@@H](CN(C)C(=O)CCCN(C)C)[C@@H](C)CN([C@H](C)CO)C(=O)c2cc(NC(=O)CCC(F)(F)F)ccc2O1	·	·	-1	·	-2	2	·	·	·
COc1ccc(Cn2c3ccc(OC)cc3c3nc4ccccc4nc32)cc1	2	-4	53*	9	1	-4	22	-1	-14
O=C(/C=C/c1ccc(Cl)cc1Cl)N1CCN(c2ccccc2[N+](=O)[O-])CC1	4	3	82*	-3	-4	4	62*	1	3
CCS(=O)(=O)N1Cc2ccccc2CC1C(=O)NCCc1c[nH]c2ccccc12 (configuration not stated)	5	1	44*	0	4	16	18	1	2
O=C(NC1CCCCCC1)c1ccc(=O)n(Cc2ccccc2)n1	19	0	46*	11	-2	13	35	0	7
CCOC(=O)C1=CCN(S(=O)(=O)c2ccccc2Cl)C1c1cccc(C)c1 (configuration not stated)	·	·	40*	·	-2	1	25	0	8
NC(=N\N=Cc1ccccc1)/C(N)=N/N=Cc1ccccc1	9	·	48*	·	-6	2	38	1	-3
Cc1ccc(-c2cc(C(=O)N3CCCc4ccccc43)c3ccccc3n2)cc1	14	-6	10	-4	-5	2	·	·	·
O=S(=O)(c1ccc(NC(=S)NN=C(Cc2ccccc2)Cc2ccccc2)cc1)N1CCOCC1	8	1	46*	4	-3	0	-5	2	5
O=C(c1ccc(Cl)c(Cl)c1)N1CCN(Cc2ccc3c(c2)OCO3)CC1	12	-2	57*	4	-3	-1	48	0	-20
COC(=O)c1cc2c(s1)-c1ccccc1OC2	8	12	-6	-2	2	7	·	·	·
O=C(Cc1ccccc1)N1CCN(S(=O)(=O)c2cccc([N+](=O)[O-])c2)CC1	0	2	-5	-26	4	-8	·	·	·
CC(=O)c1c(COC(=O)c2ccncc2)nc2ccccc2[n+]1[O-]	5	7	-8	-33	2	-2	·	·	·
O=C(Nc1ccc(Nc2ccccc2)cc1)c1ccc(Cl)cc1	0	0	4	2	-2	-1	·	·	·
SMILES	CCR6 antagonist	APJ agonist	EBI2 block	APJ antagonist	HTR2A ag	CXCR6 block	EBI2 conf	EBI2 ag	bGal cs
COc1cc(NC(=O)N2CCc3nc(Nc4cc(Cl)cc(Cl)c4)ncc3C2)cc(OC)c1OC	·	·	47*	·	-3	-4	7	0	-15
COc1ccccc1-c1nc(SCC(=O)N(C)c2ccccc2)c2c(=O)n(C)c(=O)n(C)c2n1	7	1	3	14	1	9	·	·	·
COc1ccccc1N1CCN(C(=O)c2ccc(CSc3ccccc3)cc2)CC1	17	-3	14	5	7	-11	·	·	·
CCC(=O)N1N=C(c2cccc(NS(C)(=O)=O)c2)CC1c1cccs1 (configuration not stated)	7	-4	-9	-6	2	-12	·	·	·
C[C@@H](C(=O)NC1CCN(Cc2ccccc2)CC1)N1C(=O)N2CCc3c([nH]c4ccccc34)[C@@]2(C)C1=O	-1	5	-4	1	-8	-4	·	·	·
CCOC(=O)C1CCN(C(=O)COc2cc(C)c(Br)cc2C)CC1	12	-1	71*	-3	1	-6	37	0	-5
